Source: PubChem
An excerpt weighted towards active compounds, which were near 1.8% of everything screened.
PPC-1+TRAIL kill: PPC-1 cancer cell killing with TRAIL present; PPC-1 cells + TRAIL, ATPLite viability luminescence; AID 1443; cell killing (% activity), % at 4 µM or 5 µM; hit rate 0.41% among 220,000;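 active means cell killing above 50% in the first pass at 4 µM, then a duplicate retest at 5 µM averaging 50% or more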
C8 TRAIL sens: caspase-8 TRAIL sensitization; inhibition (viability loss, TRAIL sensitization), % at 10 µM; NB7+C8 cells + TRAIL, ATPlite viability luminescence; AID 624354; hit rate 1% among 360,000;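 active means compounds causing at least 50% loss of cell viability in the single-dose screen, relative to plate controls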
iPSC survival up: enhancers of human iPSC single-cell survival; hit rate 0.044% among 360,000; survival enhancement, % at 20 µM; hiPSC single-cell survival, ATPlite luminescence; 100% = ROCK inhibitor wells, 0% = DMSO; in the data active means survival enhancement above about 18%;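 further: cells exposed to compounds for 16 hours before the ATP read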
FLuc act counter: firefly luciferase counter-screen for stimulation assays; 200,000 tested, under 10 active; activation factor at 10 µM; ATPlite luciferase biochemical, luminescence, 10 min; 0 = ATP-free wells, 1 = DMSO control; AID 1027; P08659;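 active means luciferase activation factor, scaled between plate controls, of at least 2 with compound at 10 µM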
Target sequence (P08659 whole entry, looked up): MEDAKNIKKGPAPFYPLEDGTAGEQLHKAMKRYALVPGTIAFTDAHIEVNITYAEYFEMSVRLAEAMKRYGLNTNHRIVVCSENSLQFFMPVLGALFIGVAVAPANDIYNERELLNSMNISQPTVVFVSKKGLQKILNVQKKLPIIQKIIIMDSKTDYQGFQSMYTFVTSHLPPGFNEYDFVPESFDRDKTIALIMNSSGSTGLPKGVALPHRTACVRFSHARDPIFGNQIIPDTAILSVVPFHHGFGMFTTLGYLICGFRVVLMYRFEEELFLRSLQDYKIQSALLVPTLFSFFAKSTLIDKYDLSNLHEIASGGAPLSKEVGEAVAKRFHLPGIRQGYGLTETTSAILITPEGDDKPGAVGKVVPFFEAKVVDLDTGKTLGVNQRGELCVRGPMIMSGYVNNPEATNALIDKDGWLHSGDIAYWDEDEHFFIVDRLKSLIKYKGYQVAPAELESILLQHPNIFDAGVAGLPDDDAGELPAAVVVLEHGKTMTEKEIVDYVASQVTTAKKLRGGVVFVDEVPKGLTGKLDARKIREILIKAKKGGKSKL
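Assay system: Luciferase/luciferin detection reagent, cell-free biochemical luciferase assay / Also added: ATP substrate / Schedule: 10 min at ambient temperature / Measured by: luminescence measurement of luciferase light output / Benchmarks: low control with PBS replacing ATP, high control enzyme plus ATP without compound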
beta cell repl: induces beta-cell replication in MIN6 cells | proliferation, % at 10 µM | MIN6 cells proliferation, ATPlite luminescence, 48 h; cells starved in 0.2% serum; 100% = growth in 10% serum | hit rate 0.29% among 330,000 | AID 2380;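 active means compounds whose signal lies at least 3.5 SD above the mean of all wells on their plate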
FLuc inh counter: counter-screen for luciferase assay inhibitors: firefly luciferase inhibition; AID 1006; hit rate 1.5% among 200,000; ATPLite firefly luciferase biochemical luminescence, 10 min; inhibition, % at 10 µM;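 active means inhibition above about 50% when tested at 10 µM, limit read from the data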
Each line names hits and unclear results; the compound was inactive in the other large screens.

CS/C(N)=N/N=C/c1cc(C)ccc1O	C8 TRAIL sens 64 (no result: FLuc act counter, FLuc inh counter)
Cc1ccc(S(=O)(=O)N2CCOCC2)cc1NC(=O)COC(=O)/C=C/c1ccc(F)cc1	none (no result: PPC-1+TRAIL kill, FLuc act counter, FLuc inh counter)
COc1ccc(C(=O)Nc2ccccc2C(=O)O)cc1Cl	FLuc inh counter 76
Cc1oc(-c2ccc3c(c2)OCCO3)cc1C(=O)O	FLuc inh counter 61.6
Cc1ccc(NC2=C/C(=N/S(=O)(=O)c3cccs3)c3ccccc3C2=O)cc1	C8 TRAIL sens 95
O=C(NC1CCCN(Cc2ccccc2F)C1)C1CCC1 (centres undefined)	none (no result: PPC-1+TRAIL kill, FLuc act counter, FLuc inh counter)
CCOC(=O)C1=C(N)n2c(s/c(=C\c3cccnc3)c2=O)=C(C#N)C1c1cccnc1 (centres undefined)	none (no result: PPC-1+TRAIL kill, FLuc act counter, beta cell repl, FLuc inh counter)
NC(=S)NN=C1c2ccccc2-c2c(F)c(F)c(F)c(F)c21	C8 TRAIL sens 70.9 (no result: PPC-1+TRAIL kill, FLuc act counter, beta cell repl, FLuc inh counter)
COc1cc(C(=O)OCC(=O)c2c[nH]c3ccccc23)ccc1OCC(=O)N1CCOCC1	none
CN(C)c1ccc(Nc2nc(N)c3ccccc3n2)cc1	C8 TRAIL sens 84 (no result: PPC-1+TRAIL kill, FLuc act counter, FLuc inh counter)
CC(C)Oc1ccc(C(=O)Nc2nc3ccccc3[nH]2)cc1	C8 TRAIL sens 92.0 (no result: PPC-1+TRAIL kill, FLuc act counter, FLuc inh counter)
CCN(CC)C(=O)COc1ccc(/C(C)=N/NC(=O)c2ccccc2O)cc1	FLuc inh counter 63
CN(c1ccccc1)c1ccc(/C=N/N2CCOCC2)cc1	FLuc inh counter 70
O=C(Nc1ccccc1N1CCOCC1)c1cc2c(s1)CCCCC2	FLuc inh counter 65
Cc1ccc(C(=O)Nc2ncc(Cc3ccccc3)s2)o1	C8 TRAIL sens 57, FLuc inh counter 80
CCCCNC1=CC(=O)C(=O)c2ccccc21	none (no result: PPC-1+TRAIL kill)
Nc1ccc(/C=C/C(=O)c2cccs2)cc1	FLuc inh counter 77
Nc1nc(Nc2ccccc2)nc2ccccc12	C8 TRAIL sens 60, FLuc inh counter 88
CC(=O)Nc1ccc(NC2=Nc3ccccc3N3C2=Nc2c(c(C)nn2-c2ccccc2)C3c2ccccc2)cc1 (centres undefined)	C8 TRAIL sens 72
COc1ccc(/C=C2\Oc3ccccc3C2=O)cc1	C8 TRAIL sens 72 (no result: PPC-1+TRAIL kill, FLuc act counter, FLuc inh counter)
CN(C)c1ccc(C(=O)/C=C/c2ccco2)cc1	C8 TRAIL sens 54, FLuc inh counter 91
CCOC(=O)c1sc2ncn(CC(=O)Nc3cc(C)on3)c(=O)c2c1C	none (no result: PPC-1+TRAIL kill, FLuc act counter, FLuc inh counter)
Oc1ccc(/C=N/Nc2nc(-c3cccnc3)nc3ccccc23)c(O)c1	C8 TRAIL sens 55 (no result: FLuc act counter, FLuc inh counter)
O=C(Nc1nc2ccccc2[nH]1)c1cc(F)cc(F)c1	none (no result: PPC-1+TRAIL kill, FLuc act counter, FLuc inh counter)
COc1cccc(Nc2nc(N)nc(CCl)n2)c1	C8 TRAIL sens 89 (no result: FLuc act counter, FLuc inh counter)
CCOC(=O)C1(C(=O)OCC)C(C(=O)c2ccccc2)C1c1ccccc1 (centres undefined)	none (no result: PPC-1+TRAIL kill, FLuc act counter, beta cell repl, FLuc inh counter)
O=C(NCCOC(=O)Nc1cccc2ccccc12)OCc1ccccc1	none (no result: PPC-1+TRAIL kill, FLuc act counter, beta cell repl, FLuc inh counter)
CCn1cc(CN2CCC(n3nccc3NC(=O)c3ccccc3C)CC2)cn1	none (no result: PPC-1+TRAIL kill, FLuc act counter, FLuc inh counter)
COCCn1c(SCC(=O)Nc2ccc(F)cc2)nc2c(c1=O)SCC2	none (no result: PPC-1+TRAIL kill, FLuc act counter, beta cell repl, FLuc inh counter)
O=C1NC(c2ccccc2)=N/C1=C/c1ccco1	FLuc inh counter 73
CC(Sc1nc(=O)cc(N)n1CCc1ccccc1)C(=O)NCc1ccccc1 (centres undefined)	none
N#C/C(=C(/O)c1ccc(-c2cccc([N+](=O)[O-])c2)o1)c1nc2ccccc2s1	FLuc inh counter 66
COc1ccc(C2(C(=O)c3ccccc3)C(=O)c3ccccc3C2=O)cc1	C8 TRAIL sens 55 (no result: FLuc act counter, FLuc inh counter)
COc1cc(C(=O)Nc2nc3ccccc3[nH]2)ccc1OC(F)F	C8 TRAIL sens 47.5 (no result: FLuc act counter, FLuc inh counter)
CCc1ccc(C(=O)Nc2nc3ccccc3[nH]2)cc1	C8 TRAIL sens 96.3 (no result: PPC-1+TRAIL kill, FLuc act counter, FLuc inh counter)
CC(=O)c1c(C)[nH]c(C(=O)CN2CCN(S(=O)(=O)c3ccccc3[N+](=O)[O-])CC2)c1C	none (no result: PPC-1+TRAIL kill, FLuc act counter, FLuc inh counter)
O=C(CC1CCCC1)Nc1nc2ccccc2[nH]1	C8 TRAIL sens 51
CN(C)c1ccc(/C=C2/SC(=O)N(CCN=C3NS(=O)(=O)c4ccccc43)C2=O)cc1	none
O=C1NCCc2onc(-c3ccc(Br)cc3)c21	none (no result: PPC-1+TRAIL kill, FLuc act counter, beta cell repl, FLuc inh counter)
CN(Cc1ccccc1F)C(=O)CN1c2cccc3cccc(c23)S1(=O)=O	none (no result: PPC-1+TRAIL kill, FLuc act counter, FLuc inh counter)
CC(=O)Oc1ccc2c(=O)c(N3C(=O)c4ccccc4C3=O)c(C)oc2c1	none
CCC(C)(C)NC(=S)Nc1ccc(-c2nc3ccc(C)cc3s2)cc1	none
